# Measured values collected from several papers.
# Compare with care: the assays were run in different laboratories. pIC50: −log10 of the molar value.
# ALOX15: Polyunsaturated fatty acid lipoxygenase ALOX15 (ALOX15, Homo sapiens, UniProt P16050)
# ache: Acetylcholinesterase (ache, Electrophorus electricus, UniProt O42275)
# Sialidase-4: Sialidase-4 (Homo sapiens, UniProt Q8WWR8)
Structure (SMILES),target,observed,mode,method,notes,pIC50
CCOC(=O)c1ccccc1-c1c2ccc(=O)cc-2oc2cc(OCCCNc3c(C4CCCCCC4)nc4ccccn34)ccc12,ALOX15,enzyme activity,inhibitor,absorbance,,< 4.00
CC(C(=O)O)n1nc(Cn2cc3cc(OCCF)c(Cl)cc3n2)c2ccccc2c1=O (racemic),"Sphingosine 1-phosphate receptor 1 (S1PR1, Homo sapiens, UniProt P21453)",ligand displacement,,radioligand,cell membranes,< 6.00
CCOC(=O)c1ccccc1-c1c2ccc(=O)cc-2oc2cc(OCCCNc3c(-c4ccc5ccccc5c4)nc4ccccn34)ccc12,ALOX15,enzyme activity,inhibitor,absorbance,,< 4.00
Fc1ccc(Cn2cc(COc3ccc(-c4nnc(-c5ccccc5)o4)cc3)nn2)cc1,ache,enzyme activity,inhibitor,Ellman,,< 4.00
CC(C)CCC(=O)N[C@H]1[C@H]([C@H](O)[C@H](O)CO)OC(C(=O)O)=C[C@@H]1O,Sialidase-4,enzyme activity,inhibitor,,,3.57
CCCCCCCCCC(=O)N[C@@H](CCCN=C(N)N)C(=O)N[C@H](C(=O)N[C@@H](CCCCN)C(=O)N[C@@H](CCCN=C(N)N)C(=O)CCl)C(C)C,"Furin (FURIN, Homo sapiens, UniProt P09958)",enzyme activity,inhibitor,,,8.53
CN(C(=O)CC(C)(C)C)[C@H]1[C@H]([C@H](O)[C@H](O)CO)OC(C(=O)O)=C[C@@H]1O,Sialidase-4,enzyme activity,inhibitor,,,< 3.30
CCN(C)C(=O)Oc1ccc(/C=C/C(=O)NC2CCN(Cc3ccccc3)CC2)cc1OC,ache,enzyme activity,inhibitor,Ellman,,5.41
O=[N+]([O-])c1ccc(-c2nnc(-c3ccc(OCc4cn(Cc5ccc(F)cc5)nn4)cc3)o2)cc1,ache,enzyme activity,inhibitor,Ellman,,< 4.00
O=C(N1CCC2(CC1)C[C@@H](CN1CCCCS1(=O)=O)CCO2)C1(c2ccccc2)CCCC1,"ATP-dependent RNA helicase DDX3X (DDX3X, Homo sapiens, UniProt O00571)",ATPase activity,inhibitor,,,< 4.30
O=C(/C=C/c1ccc(OC(=O)N2CCCC2)cc1)NC1CCN(Cc2ccccc2)CC1,ache,enzyme activity,inhibitor,Ellman,,5.35
CCOC(=O)c1ccccc1-c1c2ccc(=O)cc-2oc2cc(OCCCNC(=O)C(OC(=O)c3ccccc3)C3CC3)ccc12 (stereo not drawn),ALOX15,enzyme activity,inhibitor,absorbance,,4.36
CC(C)(C)c1cn([C@H]2[C@H]([C@H](O)[C@H](O)CO)OC(C(=O)O)=C[C@@H]2O)nn1,Sialidase-4,enzyme activity,inhibitor,,,4.10
COc1cc(/C=C/C(=O)NC2CCN(Cc3ccccc3)CC2)ccc1OC(=O)N1CCCC1,ache,enzyme activity,inhibitor,Ellman,,5.51
CC(C)(C)NC(=O)N[C@H]1[C@H]([C@H](O)[C@H](O)CO)OC(C(=O)O)=C[C@@H]1O,Sialidase-4,enzyme activity,inhibitor,,,< 3.30
c1ccc(Cn2cc(COc3ccc(-c4nnc(-c5ccccc5)o4)cc3)nn2)cc1,ache,enzyme activity,inhibitor,Ellman,,< 4.00
COc1ccc(/C=C/C(=O)N2CCCC(NC(=O)OC(C)(C)C)C2)cc1OC (stereo not drawn),ache,enzyme activity,inhibitor,Ellman,,< 4.30
Cc1cn([C@H]2[C@H]([C@H](O)[C@H](O)CO)OC(C(=O)O)=C[C@@H]2O)nn1,Sialidase-4,enzyme activity,inhibitor,,,4.59
